The text below walks through data of ChEMBL document CHEMBL1126254, “Specific inhibition of HIV-1 protease by boronated porphyrins” (J Med Chem, 1992).

Test [1] deals with T1, Human immunodeficiency virus type 1 protease (Human immunodeficiency virus 1, UniProt Q72874). Description: Inhibition of HIV-1 protease in 10% fetal calf serum(FCS). In outline: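 COS A6 cells, which constitutively release viral capsids, were exposed to inhibitor in Dulbecco's PBS for 15 min. An equal volume of medium with 10% FCS plus inhibitor was then added and incubation continued for 3.75 h. Capsids were isolated from the supernatant, and polyprotein processing was scored as p24 by ELISA.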

A short description of test [2]: (§1) Cytotoxicity on COS A6 cells in the absence of 10% fetal calf serum(FCS). The note with it: read-out: LD50 (the source's name). The test is classed as functional. In a few lines:
(§2)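 COS A6 cells, which are cloned progeny that constitutively release viral capsids, were cultured without fetal calf serum and exposed to compound. Viability was read by MTT stain assay, and the LD50 was derived from it.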

Test [3] addresses Human immunodeficiency virus type 2 pol protein (Human immunodeficiency virus 2, UniProt P88142). The test is described as follows: Inhibition of HIV-2 protease in 5%DMSO. In a few lines:
(§3)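 Purified recombinant HIV PR activity was followed by cleavage of a decapeptide substrate. Incubation was 30–45 min at 37 °C, and hydrolysis products were quantified by HPLC.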

Test [4] concerns the target T1, Human immunodeficiency virus type 1 protease. The test is described as follows: Inhibition of HIV-1 protease in 5%DMSO. In a few lines: as §3
A further test has as its system COS A6. The test is described as §1. In kind it is functional. In outline:
as §2

The target of test [5] is T1, Human immunodeficiency virus type 1 protease. Description: Inhibitory concentration against HIV-1 protease in the absence of DMSO. In outline:
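The water-soluble dipotassium salt was tested against aspartyl proteases with no DMSO present, and IC50 values were determined.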

Test [6] concerns the target HIV-2 protease (Human immunodeficiency virus 2). Description: Inhibitory concentration against HIV-2 protease in the absence of DMSO.

Chain of Human immunodeficiency virus type 2 pol protein (P88142 whole entry): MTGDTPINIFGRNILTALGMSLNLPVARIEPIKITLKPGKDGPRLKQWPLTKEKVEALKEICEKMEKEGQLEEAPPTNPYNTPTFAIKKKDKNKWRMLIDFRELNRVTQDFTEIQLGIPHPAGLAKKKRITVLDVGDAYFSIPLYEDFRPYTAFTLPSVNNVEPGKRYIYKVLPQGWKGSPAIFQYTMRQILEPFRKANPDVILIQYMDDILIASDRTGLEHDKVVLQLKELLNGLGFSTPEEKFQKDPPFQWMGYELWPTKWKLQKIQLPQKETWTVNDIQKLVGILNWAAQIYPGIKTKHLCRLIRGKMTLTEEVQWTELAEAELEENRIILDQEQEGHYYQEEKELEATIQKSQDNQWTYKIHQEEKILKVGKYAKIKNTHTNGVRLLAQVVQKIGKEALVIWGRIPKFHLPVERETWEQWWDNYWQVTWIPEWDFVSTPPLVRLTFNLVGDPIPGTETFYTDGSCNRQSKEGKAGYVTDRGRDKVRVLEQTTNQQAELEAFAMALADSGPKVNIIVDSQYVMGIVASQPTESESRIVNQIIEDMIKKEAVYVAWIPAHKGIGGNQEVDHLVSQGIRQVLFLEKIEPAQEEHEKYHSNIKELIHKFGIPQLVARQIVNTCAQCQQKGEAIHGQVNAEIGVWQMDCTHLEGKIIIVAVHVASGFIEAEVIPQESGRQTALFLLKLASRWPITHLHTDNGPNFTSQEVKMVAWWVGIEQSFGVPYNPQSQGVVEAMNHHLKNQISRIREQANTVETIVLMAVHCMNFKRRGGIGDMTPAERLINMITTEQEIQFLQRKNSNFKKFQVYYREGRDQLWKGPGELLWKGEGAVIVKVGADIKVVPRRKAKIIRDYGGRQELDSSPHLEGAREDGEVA

Consider `CC1=C(C(COC(=O)c2ccccc2)OC(=O)c2ccccc2)c2cc3nc(cc4[nH]c(cc5[nH]c(cc1n2)c(C)c5CCC(=O)O)c(CCC(=O)O)c4C)C(C(COC(=O)c1ccccc1)OC(=O)c1ccccc1)=C3C` (stereo unspecified), for which the IC50 was > 100 µM in test [1], 30 µM in test [3] and 14 µM in test [4]. Also, in test [2] (COS A6), the CC50 was determined as 250 µM.

As for `CC1=C(C(COC(=O)c2ccc3ccccc3c2)OC(=O)c2ccc3ccccc3c2)c2cc3nc(cc4[nH]c(cc5[nH]c(cc1n2)c(C)c5CCC(=O)O)c(CCC(=O)O)c4C)C(C(COC(=O)c1ccc2ccccc2c1)OC(=O)c1ccc2ccccc2c1)=C3C` (stereo unspecified), the IC50 in test [1] was > 150 µM; in test [3], 23 µM; in test [4] it was 14 µM. Further, in test [2] (COS A6), the CC50 amounted to 250 µM.

With `CC[C@H](C)[C@H](NC(=O)[C@H](C(C)C)[C@@H](O)[C@H](O)[C@H](CC1CCCCC1)NC(=O)[C@H](Cc1c[nH]cn1)NC(=O)COc1cccc2ccccc12)C(=O)NCc1ccccn1`, the concentration for half-maximal inhibition (IC50) was 0.75 µM in test [1], 0.03 µM in test [3] and < 0.001 µM in test [4]. The CC50 in test [2] (COS A6) is 45 µM.

“3-[18-(2-Carboxy-ethyl)-8,13-bis-(1,2-diacetoxy-ethyl)-3,7,12,17-tetramethyl-22,24-dihydro-porphin-2-yl]-propionic acid;Mn complex” showed an LD50 in the test with COS A6 of 70 µM.

As for `CC1=C(CCC(=O)O)c2cc3[nH]c(cc4[nH]c(cc5nc(cc1n2)C(C)=C5C(COC(=O)C1=CCC1)OC(=O)C1=CCC1)c(C)c4C(COC(=O)C1=CCC1)OC(=O)C1=CCC1)c(C)c3CCC(=O)O` (stereo unspecified), the IC50 stood at 10 µM in test [1], 1.55 µM in test [3], 0.9 µM in test [5] and 0.7 µM in test [4]. The CC50 in test [2] (COS A6) worked out at 25 µM.

Take `CC1=C(C(COC(=O)c2ccc(N(C)C)cc2)OC(=O)c2ccc(N(C)C)cc2)c2cc3nc(cc4[nH]c(cc5[nH]c(cc1n2)c(C)c5CCC(=O)O)c(CCC(=O)O)c4C)C(C(COC(=O)c1ccc(N(C)C)cc1)OC(=O)c1ccc(N(C)C)cc1)=C3C` (stereo unspecified): the IC50 in test [1] was 75 µM; in test [3], 18 µM; in test [4], 7 µM. In test [2] (COS A6), the CC50 was > 250 µM.

“3-[18-(2-Carboxy-ethyl)-8,13-bis-(1,2-diacetoxy-ethyl)-3,7,12,17-tetramethyl-22,24-dihydro-porphin-2-yl]-propionic acid;Co complex [listing 1 of 2 here]” registered an LD50 with COS A6 of 150 µM.

In test [1], “3-[18-(2-Carboxy-ethyl)-8,13-bis-(1,2-diacetoxy-ethyl)-3,7,12,17-tetramethyl-22,24-dihydro-porphin-2-yl]-propionic acid;Co complex [listing 2 of 2 here]” came in with an IC50 of 25 µM.

As for `CC1=C(C(COC(=O)C23C[C@H]4C[C@@H](C2)C[C@@H](C3)C4)OC(=O)C23C[C@H]4C[C@@H](C2)C[C@@H](C3)C4)c2cc3nc(cc4[nH]c(cc5[nH]c(cc1n2)c(C)c5CCC(=O)O)c(CCC(=O)O)c4C)C(C(COC(=O)C12C[C@H]4C[C@@H](C1)C[C@@H](C2)C4)OC(=O)C12C[C@H]4C[C@@H](C1)C[C@@H](C2)C4)=C3C` (stereo partly specified), the CC50 in test [2] (COS A6) was 250 µM. Besides, the IC50 in test [3] was 13 µM; in test [4], 5 µM.

As for `CC1=C(C(O)CO)c2cc3nc(cc4[nH]c(cc5[nH]c(cc1n2)c(C)c5CCC(=O)O)c(CCC(=O)O)c4C)C(C(O)CO)=C3C` (stereo unspecified), the IC50 is > 200 µM in test [1], 480 µM in test [3] and 280 µM in test [4]. For the same molecule, in test [2] (COS A6), the CC50 turned out to be 250 µM.

With `CC1=C(CCC(=O)O)c2cc3[nH]c(cc4[nH]c(cc5nc(cc1n2)C(C)=C5C(COC(=O)C1=CC1)OC(=O)C1=CC1)c(C)c4C(COC(=O)C1=CC1)OC(=O)C1=CC1)c(C)c3CCC(=O)O` (stereo in doubt), the IC50 in test [1] was > 150 µM; in test [3], 11 µM; in test [4], 12 µM. The CC50 in test [2] was found to be 250 µM.

For `C=CC1=C(C)c2cc3[nH]c(cc4nc(cc5[nH]c(cc1n2)c(C)c5CCC(=O)O)C(CCC(=O)O)=C4C)c(C)c3C=C` [PROTOPORPHYRIN], the IC50 in test [1] is > 200 µM; in test [3] it was 500 µM; in test [4] it was 300 µM. Further, the CC50 in test [2] (COS A6) was < 50 µM.

With “3-[18-(2-Carboxy-ethyl)-8,13-bis-(1,2-diacetoxy-ethyl)-3,7,12,17-tetramethyl-22,24-dihydro-porphin-2-yl]-propionic acid;Cu complex [listing 1 of 2 here]”, in the test on COS A6, the LD50 came out at 80 µM.

Take “3-[18-(2-Carboxy-ethyl)-8,13-bis-(1,2-diacetoxy-ethyl)-3,7,12,17-tetramethyl-22,24-dihydro-porphin-2-yl]-propionic acid;Cu complex [listing 2 of 2 here]”: the midpoint of inhibition in test [6], the IC50, lay at 0.47 µM.
